# Published values pooled from the literature.
# Each line is one published result; the experiments were not run side by side.
# Sample: plasma
SMILES,species,route,dose,setting,Cmax [ng/mL]
Cn1cc(Nc2nc(N)nc(-c3cccc(-n4ccc5cc(C6CC6)cc(F)c5c4=O)c3CO)n2)cn1,human,oral,600 mg,"single dose, fasted, suspension",5360
Cc1ccc(C(=O)Nc2ccc(CN3CCN(C)CC3)c(C(F)(F)F)c2)cc1C#Cc1cnc2[nH]ncc2c1,human,oral,20 mg,"single dose, fed, healthy volunteers",5.02
CNC(=O)n1ccc2cc(Oc3ccnc(NC(=O)c4ccc(C5CCN(CCO)CC5)cc4)c3)c(OCCOC)cc21,human,oral,35 mg,"single dose, fasted, healthy volunteers",9.82
CC(=O)N[C@H]1CC[C@H](NC(=O)CN2CCN(c3nncc(-c4ccc(C)cc4)n3)CC2)CC1,female human,oral,100 mg,"single dose, fasted",1550
CN1CC[C@@H](c2c(O)cc(O)c3c(=O)cc(-c4ccc(C(F)(F)F)cc4Cl)oc23)[C@@H]1CO,human,oral,150 mg,patients,245
CC(C)n1c(Nc2cccnc2)nc2cnc(Nc3ccc(N4CCN(C)CC4)cc3)nc21,male human,oral,150 mg,single dose,76.1
Cl.[2H]C([2H])([2H])CC(=O)c1cnc(NC(=O)C2CC2)cc1Nc1cccc(-c2ncn(C([2H])([2H])[2H])n2)c1OC,human,oral,10 mg,"multiple doses, once daily, fasted",99.5
COc1ccc([C@@H](O)c2cc(-c3ncnc4cc(N5CCOCC5)ccc34)c(F)cc2Cl)nn1,human,oral,200 mg,"single dose, patients",854
NS(=O)(=O)OC[C@@H]1C[C@@H](n2ccc3c(N[C@H]4CCc5ccccc54)ncnc32)C[C@@H]1O,human,intravenous,15 mg/m²,patients,127
